Sampled rows, rich in hits. Any-hit rate of the full collection: about 2.1%.
SUMO1-SIM PPI: modulators of SUMO1 protein-protein interactions, primary screen, biochemical, uHTS; SUMO1 binding to a labelled peptide, TR-FRET, 1 h; inhibition, % at 20 µM; 360,000 compounds, 0.33% hits; in the data active means inhibition above about 37%
Target sequence (P63165 whole entry, looked up): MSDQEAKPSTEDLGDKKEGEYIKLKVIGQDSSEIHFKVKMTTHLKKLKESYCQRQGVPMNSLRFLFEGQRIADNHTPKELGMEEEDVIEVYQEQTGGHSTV
GRK2 aptamer HTS: compounds blocking aptamer binding on GRK2 – biochemical, human GRK2, bead flow cytometry, HTS, primary screen | Beta-adrenergic receptor kinase 1 (Homo sapiens), P25098 | FAM-aptamer displacement from GRK2 | AID 488847, 2010 | inhibition of aptamer binding, % at 10 µM | 330,000 compounds, 0.59% hits;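 active means inhibition of aptamer binding above 40%, roughly 3 SD of noise, on plates passing a quality check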;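 further: median bead fluorescence of bound FAM aptamer so fluorescent compounds give negative values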
STEP inh: STEP phosphatase inhibitors, primary screen, biochemical, fluorescence intensity, uHTS; Tyrosine-protein phosphatase non-receptor type 5 (Homo sapiens), P54829; recombinant STEP, OMFP fluorogenic substrate; inhibition, % at 20 µM; 360,000 compounds, 0.25% hits;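 active means inhibition at 20 µM, scaled per plate between control wells, above about 37%, limit read from the data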;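 further: 0% = DMSO with enzyme and substrate and 100% = substrate only without enzyme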
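System: isolated STEP enzyme; schedule: 20 min enzyme reaction at room temperature, protected from light; medium: Bis-Tris buffer pH 6.0, 2.5 mM DTT, 0.005% Tween 20; signal: fluorescence, 480/540 nm; dosing: single compound dose of 20 µM, 1% DMSO final; also added: OMFP substrate, 25 µM final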
DNMT1 inh: human DNMT1 methyltransferase inhibitors, primary screen, biochemical, molecular beacon, fluorescence, HinP1I cleavage, uHTS; DNA (cytosine-5)-methyltransferase 1 (Homo sapiens), P26358; inhibition (reported as % activation of signal), % at 10 µM; 360,000 compounds, 0.83% hits; AID 588458, 2011; in the data active means inhibition above about 50%
LMPTP inh: LMPTP phosphatase inhibitors, primary screen, biochemical, fluorescence intensity, uHTS. Low molecular weight phosphotyrosine protein phosphatase (Homo sapiens), P24666. recombinant LMPTP-A, OMFP fluorogenic substrate. inhibition, % at 20 µM. 360,000 compounds, 0.22% hits;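 active means compounds that cut the enzyme signal by at least half of the control window in the single-dose screen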;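 further: plate controls were DMSO wells with enzyme plus substrate for no effect and substrate without enzyme for full effect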
Target sequence (P24666 whole entry, looked up): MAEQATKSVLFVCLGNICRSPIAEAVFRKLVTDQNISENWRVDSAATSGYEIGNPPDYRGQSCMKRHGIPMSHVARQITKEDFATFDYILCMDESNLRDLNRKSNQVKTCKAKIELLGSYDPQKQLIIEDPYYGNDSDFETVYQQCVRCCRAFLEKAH
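Test system: LMPTP-A phosphatase enzyme. Amount: LMPTP-A at 0.625 nM final in the reaction. Reagent: OMFP substrate, 400 µM final. Times: 50 min at room temperature. Signal: endpoint fluorescence intensity from OMFP dephosphorylation. Read-out basis: % inhibition. Benchmarks: no-enzyme and uninhibited controls.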
Scp1 inh: Scp-1 phosphatase inhibitors, primary screen, biochemical, colorimetric, uHTS | Recombinant Scp1, phosphopeptide, malachite green phosphate absorbance | inhibition, % at 20 µM | 340,000 compounds, 0.88% hits;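 active means inhibition above about 50% at 20 µM, limit read from the data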;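 further: plate controls were DMSO wells with enzyme for no effect and wells lacking enzyme for full effect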
Target sequence (Q9GZU7 76-261 limits assumed): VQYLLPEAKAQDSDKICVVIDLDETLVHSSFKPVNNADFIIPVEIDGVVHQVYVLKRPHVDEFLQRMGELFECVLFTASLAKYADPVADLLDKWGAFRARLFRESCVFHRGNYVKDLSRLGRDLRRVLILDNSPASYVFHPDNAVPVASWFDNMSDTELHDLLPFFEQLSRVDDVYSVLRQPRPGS
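Test system: SCP-1 phosphatase catalytic domain, residues 76-261; measured by: colorimetric phosphate reagent with accelerator and stabiliser, absorbance at 630 nm; timing: enzyme reaction 45 min at room temperature, colour 5 min, stabilisation 30 min; also added: Phosphorylated 17-residue peptide substrate; compound dosing: one concentration, 20 µM, with 1.0% DMSO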
Scp1 confirm: Scp-1 phosphatase inhibitors, retest, confirmation, biochemical, colorimetric, single concentration; shares compounds with Scp1 inh; recombinant SCP-1 catalytic domain, phosphate release, malachite green absorbance; inhibition, % at 20 µM; 2,500 compounds, 61% hits;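 further: plate controls were DMSO with enzyme for no effect and buffer wells lacking enzyme for full effect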
MG interference: colorimetric readout interference by compounds, confirmation, artefact control for Scp-1 inhibitor project, biochemical, single concentration; shares compounds with Scp1 inh; Colorimetric interference counterscreen, malachite green absorbance 630 nm; apparent inhibition (interference), % at 20 µM; 2,500 tested, under 10 active;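 further: compounds added after enzyme reaction finished so only phosphate colour detection is probed; plate controls were DMSO wells with completed Scp-1 reaction for no effect and substrate wells lacking enzyme for full effect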
Scp1 DSF: Scp-1 binding by thermal shift, confirmation, orthogonal assay for Scp-1 inhibitor project, biophysical, differential scanning fluorimetry. 1,500 compounds, 25% hits. Recombinant SCP1, Sypro Orange thermal shift Tm. shares compounds with Scp1 inh. thermal shift relative to vanadate control, % at 40 µM. AID 540329, 2011;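 active means substances whose mean melting-temperature shift, as a percentage of the reference inhibitor's shift, reaches about 5.3%, limit read from the data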;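 further: 0% = Tm of DMSO wells and 100% = Tm with sodium orthovanadate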
* marks the source's active call; other numbers are inactive results.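 How the source made its calls, unless noted: active means inhibition of at least 30% at 20 µM; inactive means the rest.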

For O=C(Cc1ccccc1)Nc1cccc(-c2nc3ncccc3o2)c1 the results were SUMO1-SIM PPI -2.8, GRK2 aptamer HTS 4.0, STEP inh -0.6, DNMT1 inh -1.9, LMPTP inh 1.4, Scp1 inh 67.8*, Scp1 confirm 5.1 and MG interference -7.6.
`CC[N+]1=CN(c2ccccc2)C(C)=CC1(C)C` gave SUMO1-SIM PPI 2.0, GRK2 aptamer HTS 3.0, STEP inh -3.3, DNMT1 inh -4.0, LMPTP inh -3.5, Scp1 inh 77.7*, Scp1 confirm 85.5*, MG interference -12.3 and Scp1 DSF -23.6.
Screening CN(Cc1ccccc1)C(=O)COC(=O)/C=C/c1ccco1 returned SUMO1-SIM PPI -11.9, GRK2 aptamer HTS 13.0, STEP inh 8.2, DNMT1 inh 31.6, LMPTP inh 11.8, Scp1 inh 64.5*, Scp1 confirm 62.3*, MG interference -8.7 and Scp1 DSF -12.6.
COc1cccc(CNC(=O)c2ccccc2NC(=O)C2=C(C)OCCS2)c1 was read as SUMO1-SIM PPI -0.6, GRK2 aptamer HTS 3.0, STEP inh -1.1, DNMT1 inh 0.6, LMPTP inh 1.0 and Scp1 inh -0.9.
CCOC(=O)C1=C(C)Nc2ccccc2N/C1=N\S(=O)(=O)c1cc(C(=O)O)ccc1Cl was read as SUMO1-SIM PPI 9.9, GRK2 aptamer HTS 11.0, STEP inh 9.6, DNMT1 inh 38.9, LMPTP inh 7.1, Scp1 inh 50.3*, Scp1 confirm 40.9*, MG interference -18.9 and Scp1 DSF -4.8.
For C[n+]1c(/C=C/c2ccc(O)cc2)ccc2ccccc21 the results were SUMO1-SIM PPI -51.6, GRK2 aptamer HTS 0.0, STEP inh -0.4, DNMT1 inh -4.5, LMPTP inh 2.7, Scp1 inh 51.0*, Scp1 confirm -20.0 and MG interference -13.1.
`O=C(CSc1n[nH]c(C2CCCC2)n1)NC1CCCC1` gave SUMO1-SIM PPI -1.7, GRK2 aptamer HTS 0.0, STEP inh -3.8, DNMT1 inh 0.6, LMPTP inh 1.0, Scp1 inh 63.9*, Scp1 confirm 1.7 and MG interference -4.6.
`CCCc1ccc(C(=O)NC(=O)c2ccccc2O)cc1` gave SUMO1-SIM PPI 1.6, GRK2 aptamer HTS 2.0, STEP inh 48.1*, DNMT1 inh -2.4, LMPTP inh 37.0, Scp1 inh 67.3*, Scp1 confirm 88.6*, MG interference -14.5 and Scp1 DSF -8.9.
Screening Cn1ccsc1=NC(=O)c1ccc(=O)[nH]c1 returned SUMO1-SIM PPI 1.5, GRK2 aptamer HTS 0.0, STEP inh -0.9, DNMT1 inh 1.5, LMPTP inh -0.3, Scp1 inh 94.0*, Scp1 confirm -19.4 and MG interference -16.4.
O=C(CN1C(=O)N/C(=C\c2ccccc2OCc2ccc(C(=O)O)cc2)C1=O)Nc1ccccc1F was read as SUMO1-SIM PPI -24.0, GRK2 aptamer HTS 0.0, STEP inh 8.4, DNMT1 inh 5.9, LMPTP inh 28.6, Scp1 inh 50.1*, Scp1 confirm 78.2*, MG interference -8.7 and Scp1 DSF -3.4.
Screening COc1ccc(-c2cc3ccccc3oc2=O)cc1NC(=O)c1ccc([N+](=O)[O-])o1 returned SUMO1-SIM PPI -7.1, GRK2 aptamer HTS 0.0, STEP inh 5.7, DNMT1 inh 6.5, LMPTP inh 10.6 and Scp1 inh 2.2.
CC(C)(C)OC(=O)N1CCN(C(=O)c2[nH]cnc2C(=O)Nc2cccc(Cl)c2)CC1 was read as SUMO1-SIM PPI -2.4, GRK2 aptamer HTS 2.0, STEP inh -2.6, DNMT1 inh -7.1, LMPTP inh 0.2 and Scp1 inh -5.8.
Screening COc1ccc(N2CC(C(=O)Nc3ccc(S(=O)(=O)N4CCCC4)cc3)CC2=O)cc1 (stereo not drawn) returned SUMO1-SIM PPI 1.4, GRK2 aptamer HTS 0.0, STEP inh -1.3, DNMT1 inh -5.3, LMPTP inh -0.4, Scp1 inh 53.5*, Scp1 confirm -23.4 and MG interference -20.0.
For CSc1nc(N)nc2c1ncn2C1OC(CO)C(O)C1O (stereo not drawn) the results were SUMO1-SIM PPI 0.2, STEP inh -3.3, DNMT1 inh 3.2, LMPTP inh -1.0, Scp1 inh -5.0, Scp1 confirm -11.1 and MG interference -15.3.
`C/C=C(\C)C(=O)NCCN1C2=NC[C@@H](Cc3ccccc3)N2C[C@@H]1Cc1ccc(OC)cc1` gave SUMO1-SIM PPI -27.5, GRK2 aptamer HTS 0.0, STEP inh 5.6, DNMT1 inh -3.0, LMPTP inh 1.3 and Scp1 inh 0.8.
Cc1cc2c(SCC(=O)Nc3cccc(O)c3)ncnc2s1 was read as SUMO1-SIM PPI 21.8, STEP inh 10.1, DNMT1 inh 69.7*, LMPTP inh 31.6, Scp1 inh 69.8*, Scp1 confirm 59.3*, MG interference -14.5 and Scp1 DSF 12.9*.
For CCNC(=O)C1(C)CCCN(C(=O)c2cccc(C)c2C)C1 (stereo not drawn) the results were SUMO1-SIM PPI -2.7, STEP inh -0.7, DNMT1 inh 2.7 and LMPTP inh -1.4.
Screening Cc1cccc(C)c1NC(=O)C1(C)CSCC(=O)N1CCCN1CCOCC1 (stereo not drawn) returned SUMO1-SIM PPI -1.8 and LMPTP inh -3.0.
